In assay [1] the test system is Rattus norvegicus. The assay can be described thus: Antibone resorptive activity in sc dosed Sprague-Dawley rat assessed as inhibition of bilaterally ovariectomization-induced decrease in body weight normalized femoral mass administered 4 days after sugery at three times per week schedule for 6 weeks. The assay is classed as functional. The procedure, abridged:
(§1)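 Three-month-old female Sprague–Dawley rats, bilaterally ovariectomized or sham-operated, given vehicle or drug s.c. three times weekly from 4 days post-surgery for 6 weeks. Excised femur and uterus weighed, normalized to body mass. Percent effect = (treatment − OVX control)/(sham − OVX control); n = 6–10 per group; mean SEM; ED50 from dose–response curves.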

Assay [2] relates to Rattus norvegicus. The assay can be described thus: Antibone resorptive activity in sc dosed Sprague-Dawley rat assessed as inhibition of bilaterally ovariectomization-induced decrease in body weight normalized uterine mass administered 4 days after sugery at three times per week schedule for 6 weeks. It counts as functional. In outline:
as §1

The subject of assay [3] is Hydroxyapatite. The assay can be described thus: Binding affinity to bone mineral hydroxyapatite. In outline: (§2)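 Analyte 10^-5 M final in 50 mM Tris–HCl pH 7.4, 1% DMSO (from 10^-3 M DMSO stock), mixed by inversion 4 min with HA slurry (0.5 g/100 mL) or buffer alone, centrifuged 12,000g 3 min. Supernatant UV-vis scanned 220–520 nm; concentration at λmax by Beer–Lambert; fraction adsorbed calculated. Tetracycline reference set to index 100.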

The test system of assay [4] is Hydroxyapatite. As to the kind of experiment: Binding affinity to bone mineral hydroxyapatite relative to tetracyclin. The procedure, abridged: as §2
Assay [5] deals with Hydroxyapatite. As to the kind of experiment: Binding affinity to bone mineral hydroxyapatite assessed as binding index. The procedure, abridged:
as §2

Active and inactive are the calls of the source. The calls are words filed in the database; no cut-off is given here.

With `C[C@]12CC[C@@H]3c4ccc(O)cc4CC[C@H]3[C@@H]1CC[C@@H]2O` [ESTRADIOL], in assay [1], the Activity entry was “Dose-dependent effect” and the 50% effective dose (ED50) was found to be 0.01 µmol/kg. Also, the median effective dose (ED50) in assay [2] came out at 0.009 µmol/kg.
On to `NC(=O)C1C(=O)CCCC1=O`, for which the outcome in assay [3] was inactive.
On the same count and under the same terms, with `O=C(O)c1c(O)cccc1O` the entry was “inactive”.
With `NC(=O)c1c(O)ccc(N)c1O`, the Activity in assay [4] amounted to 50%.
For the compound `CN(C)[C@@H]1C(O)=C(C(N)=O)C(=O)[C@@]2(O)C(O)=C3C(=O)c4c(O)cccc4[C@@](C)(O)[C@H]3C[C@@H]12`, the Activity in assay [5] came out at 100.
Take `NC(=O)c1c(O)cccc1O`: in assay [3], the result was inactive.

A word on the ED50: it is the dose at which the effect has come halfway, by size or by number of responders.

For the origin of these results see ChEMBL document CHEMBL1143314, “Bone selective effect of an estradiol conjugate with a novel tetracycline-derived bone-targeting agent” (2009).
